What was measured:
Parameters in all cases: dose 5 mg/kg, dosed compound name [14C]CS-1036, route oral
Conditions in all cases: in vivo
Liver = test: Drug uptake in albino F344/DuCrlCrlj rat liver at 5 mg/kg, po after 168 hrs by liquid scintillation counting; type: ADME, organism-based
Small intestine [1] = test: Drug uptake in albino F344/DuCrlCrlj rat small intestine assessed as ng equivalent of CS-1036 at 5 mg/kg, po after 24 hrs by liquid scintillation counting; type: ADME, organism-based
Blood [2] = test: Drug uptake in albino F344/DuCrlCrlj rat blood assessed as ng equivalent of CS-1036 at 5 mg/kg, po after 1 hr by liquid scintillation counting; type: ADME, organism-based
How it was run: (§1)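 Male F344/DuCrlCrlj rats (159–167 g; n = 3 per time point) received a single oral dose of [14C]CS-1036 at 5 mg/kg. Blood was taken from the abdominal aorta at 1, 4, 8, 24, 72, 168 and 336 h. Radioactivity was counted by LSC with external-standard efficiency correction. Results were converted to ng equivalent of CS-1036/ml using specific activity and sample volume, and reported as mean + S.D.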

Large intestine [3] = test: Drug uptake in albino F344/DuCrlCrlj rat large intestine assessed as ng equivalent of CS-1036 at 5 mg/kg, po after 1 hr by liquid scintillation counting; type: ADME, organism-based
[4] = Drug uptake in albino F344/DuCrlCrlj rat testis assessed as ng equivalent of CS-1036 at 5 mg/kg, po after 4 hrs by liquid scintillation counting; type: ADME, organism-based
Pancreas [5] = test: Drug uptake in albino F344/DuCrlCrlj rat pancreas at 5 mg/kg, po after 24 hrs by liquid scintillation counting; type: ADME, organism-based
[6] = Drug uptake in albino F344/DuCrlCrlj rat fat assessed as ng equivalent of CS-1036 at 5 mg/kg, po after 24 hrs by liquid scintillation counting; type: ADME, organism-based, Adipose tissue
How it was run: (§2)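 Male F344/DuCrlCrlj rats (bought at 7 weeks, acclimatized 5–6 days; 159–167 g; n = 3 per time point) received a single oral dose of [14C]CS-1036 at 5 mg/kg. White adipose tissue was collected after abdominal aortic bleeding at 1, 4, 8, 24, 72, 168 or 336 h. Samples were counted by LSC with external-standard efficiency correction. Results were converted to ng equivalents per g from specific activity and sample weight.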

Plasma = test: Drug uptake in albino F344/DuCrlCrlj rat plasma at 5 mg/kg, po after 4 hrs by liquid scintillation counting; type: ADME, organism-based
Harderian gland [7] = test: Drug uptake in albino F344/DuCrlCrlj rat harderian gland assessed as ng equivalent of CS-1036 at 5 mg/kg, po after 1 hr by liquid scintillation counting; type: ADME, organism-based
[8] = Drug uptake in albino F344/DuCrlCrlj rat brown fat assessed as ng equivalent of CS-1036 at 5 mg/kg, po after 72 hrs by liquid scintillation counting; type: ADME, organism-based, Brown adipose tissue
[9] = Drug uptake in albino F344/DuCrlCrlj rat bone marrow at 5 mg/kg, po after 168 hrs by liquid scintillation counting; type: ADME, organism-based
Cerebrum = test: Drug uptake in albino F344/DuCrlCrlj rat cerebrum assessed as ng equivalent of CS-1036 at 5 mg/kg, po after 1 hr by liquid scintillation counting; type: ADME, organism-based
How it was run: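 Single oral [14C]CS-1036 at 5 mg/kg was given to male rats (159–167 g; n = 3). Cerebrum was collected after aortic bleeding at 1, 4, 8, 24, 72, 168 or 336 h, weighed, and homogenized in 2 volumes of saline. A 0.5 ml aliquot was solubilized in Soluene-350 and counted by LSC with external-standard correction. Results are in ng equivalent/g tissue from specific activity and sample weight.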

Spleen [10] = test: Drug uptake in albino F344/DuCrlCrlj rat spleen assessed as ng equivalent of CS-1036 at 5 mg/kg, po after 336 hrs by liquid scintillation counting; type: ADME, organism-based
Blood [11] = test: Drug uptake in albino F344/DuCrlCrlj rat blood at 5 mg/kg, po after 1 hr by liquid scintillation counting; type: ADME, organism-based; how it was run: as §1
Pancreas [12] = test: Drug uptake in albino F344/DuCrlCrlj rat pancreas assessed as ng equivalent of CS-1036 at 5 mg/kg, po after 72 hrs by liquid scintillation counting; type: ADME, organism-based
Pancreas [13] = test: Drug uptake in albino F344/DuCrlCrlj rat pancreas assessed as ng equivalent of CS-1036 at 5 mg/kg, po after 8 hrs by liquid scintillation counting; type: ADME, organism-based
Small intestine [14] = test: Drug uptake in albino F344/DuCrlCrlj rat small intestine at 5 mg/kg, po after 1 hr by liquid scintillation counting; type: ADME, organism-based
Harderian gland [15] = test: Drug uptake in albino F344/DuCrlCrlj rat harderian gland at 5 mg/kg, po after 72 hrs by liquid scintillation counting; type: ADME, organism-based
[16] = Drug uptake in albino F344/DuCrlCrlj rat bone marrow at 5 mg/kg, po after 336 hrs by liquid scintillation counting; type: ADME, organism-based
Stomach = test: Drug uptake in albino F344/DuCrlCrlj rat stomach assessed as ng equivalent of CS-1036 at 5 mg/kg, po after 72 hrs by liquid scintillation counting; type: ADME, organism-based
[17] = Drug uptake in albino F344/DuCrlCrlj rat brown fat assessed as ng equivalent of CS-1036 at 5 mg/kg, po after 24 hrs by liquid scintillation counting; type: ADME, organism-based, Brown adipose tissue
[18] = Drug uptake in albino F344/DuCrlCrlj rat eyeball at 5 mg/kg, po after 24 hrs by liquid scintillation counting; type: ADME, organism-based
[19] = Drug uptake in albino F344/DuCrlCrlj rat bone marrow assessed as ng equivalent of CS-1036 at 5 mg/kg, po after 1 hr by liquid scintillation counting; type: ADME, organism-based
Cerebellum = test: Drug uptake in albino F344/DuCrlCrlj rat cerebellum at 5 mg/kg, po after 8 hrs by liquid scintillation counting; type: ADME, organism-based
Heart = test: Drug uptake in albino F344/DuCrlCrlj rat heart at 5 mg/kg, po after 24 hrs by liquid scintillation counting; type: ADME, organism-based
Harderian gland [20] = test: Drug uptake in albino F344/DuCrlCrlj rat harderian gland assessed as ng equivalent of CS-1036 at 5 mg/kg, po after 168 hrs by liquid scintillation counting; type: ADME, organism-based
Spleen [21] = test: Drug uptake in albino F344/DuCrlCrlj rat spleen at 5 mg/kg, po after 72 hrs by liquid scintillation counting; type: ADME, organism-based
Spleen [22] = test: Drug uptake in albino F344/DuCrlCrlj rat spleen at 5 mg/kg, po after 168 hrs by liquid scintillation counting; type: ADME, organism-based
Pancreas [23] = test: Drug uptake in albino F344/DuCrlCrlj rat pancreas assessed as ng equivalent of CS-1036 at 5 mg/kg, po after 168 hrs by liquid scintillation counting; type: ADME, organism-based
Pancreas [24] = test: Drug uptake in albino F344/DuCrlCrlj rat pancreas at 5 mg/kg, po after 336 hrs by liquid scintillation counting; type: ADME, organism-based
Large intestine [25] = test: Drug uptake in albino F344/DuCrlCrlj rat large intestine assessed as ng equivalent of CS-1036 at 5 mg/kg, po after 336 hrs by liquid scintillation counting; type: ADME, organism-based
Zone of skin = test: Drug uptake in albino F344/DuCrlCrlj rat skin at 5 mg/kg, po after 24 hrs by liquid scintillation counting; type: ADME, organism-based
[26] = Drug uptake in albino F344/DuCrlCrlj rat fat at 5 mg/kg, po after 72 hrs by liquid scintillation counting; type: ADME, organism-based, Adipose tissue; how it was run: as §2

- Radiolabel recovery (Liver): 14.3 ngequiv/g
- Radiolabel recovery (Small intestine [1]): 7.5 ngequiv/g
- Radiolabel recovery (Blood [2]): 9.5 ngequiv/ml
- Radiolabel recovery (Large intestine [3]): 1080 ngequiv/g
- Radiolabel recovery [4]: 5.3 ngequiv/g
- Radiolabel recovery (Pancreas [5]): 310 ngequiv/g
- Radiolabel recovery [6]: 21 ngequiv/g
- Radiolabel recovery (Plasma): 60.1 ngequiv/ml
- Radiolabel recovery (Harderian gland [7]): 4.3 ngequiv/g
- Radiolabel recovery [8]: 136 ngequiv/g
- Radiolabel recovery [9]: 47 ngequiv/g
- Radiolabel recovery (Cerebrum): 0.23 ngequiv/g
- Radiolabel recovery (Spleen [10]): 2.83 ngequiv/g
- Radiolabel recovery (Blood [11]): 60.5 ngequiv/ml
- Radiolabel recovery (Pancreas [12]): 82 ngequiv/g
- Radiolabel recovery (Pancreas [13]): 71 ngequiv/g
- Radiolabel recovery (Small intestine [14]): 52100 ngequiv/g
- Radiolabel recovery (Harderian gland [15]): 119 ngequiv/g
- Radiolabel recovery [16]: 26.2 ngequiv/g
- Radiolabel recovery (Stomach): 21.8 ngequiv/g
- Radiolabel recovery [17]: 63 ngequiv/g
- Radiolabel recovery [18]: 17.4 ngequiv/g
- Radiolabel recovery [19]: 4.6 ngequiv/g
- Radiolabel recovery (Cerebellum): 8.3 ngequiv/g
- Radiolabel recovery (Heart): 41.7 ngequiv/g
- Radiolabel recovery (Harderian gland [20]): 9 ngequiv/g
- Radiolabel recovery (Spleen [21]): 70.6 ngequiv/g
- Radiolabel recovery (Spleen [22]): 18.3 ngequiv/g
- Radiolabel recovery (Pancreas [23]): 5.8 ngequiv/g
- Radiolabel recovery (Pancreas [24]): 25.4 ngequiv/g
- Radiolabel recovery (Large intestine [25]): 6.02 ngequiv/g
- Radiolabel recovery (Zone of skin): 53.9 ngequiv/g
- Radiolabel recovery [26]: 194 ngequiv/g
Compound: C[C@H]1O[C@@H](O[C@H]2[C@H](O)[C@@H](O)[C@@H](O[14C@H]3[14C@H](O)[14CH2]N[14C@@H]3[14CH2]O)O[C@@H]2CO)[C@H](O)[C@@H](O)[C@@H]1O

From ChEMBL document CHEMBL3526002, “Tissue distribution and identification of radioactivity components at elimination phase after oral administration of [¹⁴C]CS-1036, an α-amylase inhibitor, to rats” (Drug Metab Dispos, 2013)
